9 molecules from ChEMBL document CHEMBL1156077, “Piperazinyl-glutamate-pyrimidines as potent P2Y12 antagonists for inhibition of platelet aggregation” (Bioorg Med Chem Lett, 2009) can be followed below.

Calls of active or inactive are those of the source. The rule behind the calls is not given here.

The term Ki denotes the equilibrium dissociation constant of an inhibitor or competing ligand from its target. The term inhibition denotes the relative decrease from the control value, in per cent. What is called half-life is the time in which the quantity being followed falls by half. Read a low half-life as rapid decline. Broadly, the bioavailability is the share of a dose that reaches the circulation, judged against a reference dose that is usually intravenous. Low values mean little systemic uptake, high ones much systemic uptake.

For data set [1], the target named is T1, P2Y purinoceptor 12 (Homo sapiens, UniProt Q9H244). Description: Binding affinity at human recombinant P2Y12 receptor expressed in CHO cells by radioligand binding assay. The format is cell-based. An outline of the steps:
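Washed membranes from CHO cells transfected with synthetic human P2Y12 gene. Compounds as 7-point threefold dilutions, triplicate, 1 h at room temperature. Nonspecific binding defined with 300 nM 2-MeSADP. Filtered, washed with ice-cold Tris pH 7.4. Single-site fit; IC50 converted to Ki by Cheng–Prusoff, geometric mean of n≥2.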

Data set [2] addresses T1, P2Y purinoceptor 12. Description: Binding affinity at human recombinant P2Y12 receptor expressed in CHO cells by radioligand binding assay in presence of 0.4% human serum albumin. The format is cell-based. An outline of the steps:
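Membranes from CHO cells transfected with a synthetic human P2Y12 gene, with 0.4% human serum albumin added to the binding buffer (50 mM Tris, 100 mM NaCl, 1 mM EDTA). Seven-point threefold dilutions were run in triplicate, 1 h at room temperature, then filtered. Ki from IC50 by Cheng-Prusoff.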

A short description of data set [3]: Selectivity for human P2Y12 receptor over P2Y13.
Data set [4] is described as follows: Selectivity for human P2Y12 receptor over P2Y1.
Data set [5] has as its target T1, P2Y purinoceptor 12. The experiment in a line: Ratio of compound IC50 to thienopyrimidine IC50 for P2Y12 receptor in human platelet rich plasma assessed as inhibition of ADP-induced platelet aggregation by light transmission aggregometry. The procedure, abridged:
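Human platelet-rich plasma was pre-incubated 5 min at 37 °C with compound across seven concentrations (10 down to 0.156). Aggregation was started with ADP (20, final) and followed by light transmission at 626 nm for 15 min at 37 °C. Duplicate concentration-response data were read at the 15-min end-point. IC50 was divided by the IC50 of the thienopyrimidine reference run on the same plate.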

Data set [6] has as its target T1, P2Y purinoceptor 12. The experiment in a line: Ratio of compound IC50 to AZD-6140 IC50 for P2Y12 receptor in human platelet rich plasma assessed as inhibition of ADP-induced platelet aggregation by light transmission aggregometry. The procedure, abridged: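 Human platelet-rich plasma was pre-incubated 5 min at 37 °C with compound across seven concentrations (10 down to 0.156). Aggregation was started with ADP (20, final) and followed by light transmission at 626 nm for 15 min at 37 °C. Duplicate concentration-response data were read at the 15-min end-point. IC50 was divided by the IC50 of AZD-6140 run on the same plate.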

The test system of data set [7] is Liver microsomes. The experiment in a line: Metabolic stability in rat liver microsomes assessed as compound remaining. The format is ADME, Microsome. The procedure, abridged:
(§1)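 Compounds incubated 30 min with human or rat liver microsomes; percent of parent compound remaining measured.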
For orientation: Liver microsomes are vesicles of endoplasmic reticulum, rich in cytochrome P450 enzymes.

Data set [8] concerns Liver microsomes. Description: Metabolic stability in human liver microsomes assessed as compound remaining. The format is ADME, Microsome. The procedure, abridged: as §1
The target of another data set is T2, CYP1A2 (Homo sapiens, UniProt P05177).
T2 sequence (P05177 whole entry): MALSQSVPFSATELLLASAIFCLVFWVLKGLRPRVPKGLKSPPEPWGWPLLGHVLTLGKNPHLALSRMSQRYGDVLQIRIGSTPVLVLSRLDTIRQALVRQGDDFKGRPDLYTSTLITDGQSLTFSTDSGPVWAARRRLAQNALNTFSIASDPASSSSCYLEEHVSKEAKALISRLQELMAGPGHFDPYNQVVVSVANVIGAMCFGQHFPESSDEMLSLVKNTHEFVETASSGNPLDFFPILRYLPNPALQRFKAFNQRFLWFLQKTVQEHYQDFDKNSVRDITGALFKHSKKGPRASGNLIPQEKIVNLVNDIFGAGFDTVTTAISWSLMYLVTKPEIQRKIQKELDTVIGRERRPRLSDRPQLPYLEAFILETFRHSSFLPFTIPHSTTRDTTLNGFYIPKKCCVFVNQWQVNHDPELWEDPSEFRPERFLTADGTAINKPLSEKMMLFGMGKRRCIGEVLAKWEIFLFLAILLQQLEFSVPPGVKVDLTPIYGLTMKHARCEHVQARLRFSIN
The experiment in a line: Inhibition of CYP1A2 at 3 uM after 30 mins. The data set is classed as ADME. The procedure, abridged: (§2)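 Each CYP isoform assayed separately at a single 3 µM compound concentration in duplicate, with at least one isoform-specific positive control inhibitor. Incubation 30 min at 37 °C; end-point measurement gives percent inhibition.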

Another data set concerns the target CYP2C9 (Homo sapiens, UniProt P11712). Description: Inhibition of CYP2C9 at 3 uM after 30 mins. The data set is classed as ADME. The procedure, abridged: as §2
The next data set deals with CYP2D6 (Homo sapiens, UniProt P10635). The experiment in a line: Inhibition of CYP2D6 at 3 uM after 30 mins. The data set is classed as ADME. An outline of the steps: as §2
Chain of CYP2D6 (P10635 whole entry): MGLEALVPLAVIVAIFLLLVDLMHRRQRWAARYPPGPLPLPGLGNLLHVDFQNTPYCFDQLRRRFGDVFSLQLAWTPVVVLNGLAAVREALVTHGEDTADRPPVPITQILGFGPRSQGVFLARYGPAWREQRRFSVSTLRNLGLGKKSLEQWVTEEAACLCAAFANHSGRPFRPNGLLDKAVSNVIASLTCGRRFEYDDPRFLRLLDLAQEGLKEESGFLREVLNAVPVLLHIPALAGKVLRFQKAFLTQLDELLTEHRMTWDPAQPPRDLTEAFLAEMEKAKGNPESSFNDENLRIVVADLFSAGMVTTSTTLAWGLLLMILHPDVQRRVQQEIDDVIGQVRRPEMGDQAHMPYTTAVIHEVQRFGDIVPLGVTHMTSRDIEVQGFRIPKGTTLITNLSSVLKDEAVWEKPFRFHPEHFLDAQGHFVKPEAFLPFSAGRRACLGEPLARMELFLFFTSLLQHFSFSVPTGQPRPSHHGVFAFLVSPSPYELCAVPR
The target in a further data set is CYP3A4 (Homo sapiens, UniProt P08684). The experiment in a line: Inhibition of CYP3A4 at 3 uM after 30 mins. The format is ADME. The procedure, abridged:
as §2

The target of another data set is hERG (KCNH2) (Homo sapiens, UniProt Q12809). Description: Displacement of Cy3B-tagged N-desmethyl dofetilide from human ERG expressed in HEK cells at 10 uM after 120 mins. The data set is classed as cell-based, HEK293. The settings on record: HEK cells that express human ERG, probe Cy3B-tagged N-desmethyl dofetilide. The procedure, abridged: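 Fluorescence polarization competition assay with HEK-hERG membrane homogenates and Cy3B-tagged N-desmethyl dofetilide tracer. Compound tested at a single 10 µM concentration, 120 min incubation, end-point read for percent inhibition.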
Chain of hERG (KCNH2) (Q12809 whole entry): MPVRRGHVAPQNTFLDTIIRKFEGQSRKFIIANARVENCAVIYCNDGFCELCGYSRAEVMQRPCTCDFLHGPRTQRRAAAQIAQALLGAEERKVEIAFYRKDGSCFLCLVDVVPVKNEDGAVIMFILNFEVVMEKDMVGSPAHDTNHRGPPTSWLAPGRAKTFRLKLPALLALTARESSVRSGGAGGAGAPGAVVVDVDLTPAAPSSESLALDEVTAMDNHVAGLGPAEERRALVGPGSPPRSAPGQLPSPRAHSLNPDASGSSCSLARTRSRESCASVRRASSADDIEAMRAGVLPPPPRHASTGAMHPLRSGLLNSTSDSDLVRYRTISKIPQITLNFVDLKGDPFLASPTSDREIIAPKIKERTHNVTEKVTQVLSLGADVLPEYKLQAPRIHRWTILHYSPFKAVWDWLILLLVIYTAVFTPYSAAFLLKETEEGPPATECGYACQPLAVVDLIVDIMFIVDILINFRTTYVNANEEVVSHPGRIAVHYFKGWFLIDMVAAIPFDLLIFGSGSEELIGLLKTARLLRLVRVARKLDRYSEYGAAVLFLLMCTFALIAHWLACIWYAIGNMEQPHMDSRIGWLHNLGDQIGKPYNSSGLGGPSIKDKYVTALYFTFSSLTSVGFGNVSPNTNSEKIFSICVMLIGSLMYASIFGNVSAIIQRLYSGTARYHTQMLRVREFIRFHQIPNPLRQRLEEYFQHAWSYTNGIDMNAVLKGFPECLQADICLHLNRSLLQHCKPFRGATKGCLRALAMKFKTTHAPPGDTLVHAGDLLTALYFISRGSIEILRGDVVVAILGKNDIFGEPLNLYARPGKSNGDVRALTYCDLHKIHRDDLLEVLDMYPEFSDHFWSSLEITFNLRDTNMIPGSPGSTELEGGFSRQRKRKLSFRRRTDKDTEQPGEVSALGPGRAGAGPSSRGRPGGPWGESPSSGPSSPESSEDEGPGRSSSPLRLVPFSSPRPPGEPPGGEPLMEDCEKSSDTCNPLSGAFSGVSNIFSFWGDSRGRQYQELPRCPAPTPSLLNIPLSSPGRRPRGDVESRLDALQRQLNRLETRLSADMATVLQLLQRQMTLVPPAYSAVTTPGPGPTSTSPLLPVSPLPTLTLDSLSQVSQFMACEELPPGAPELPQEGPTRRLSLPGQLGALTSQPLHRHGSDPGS

Data set [9] in a line: Effective half life in Sprague-Dawley rat at 2 mg/kg, iv and 5 mg/kg, po. The format is ADME, organism-based. The settings on record: in vivo.
Data set [10] is described as follows: Clearance in Sprague-Dawley rat at 2 mg/kg, iv and 5 mg/kg, po. The format is ADME, organism-based. Particulars: in vivo.
A short description of data set [11]: Volume of distribution at steady state in Sprague-Dawley rat at 2 mg/kg, iv and 5 mg/kg, po. The data set is classed as ADME, organism-based. The settings on record: in vivo, read-out: Vdss.
A short description of data set [12]: Oral bioavailability in Sprague-Dawley rat at 5 mg/kg. The data set is classed as ADME, organism-based. The settings on record: in vivo.

Chain of CYP3A4 (P08684 whole entry): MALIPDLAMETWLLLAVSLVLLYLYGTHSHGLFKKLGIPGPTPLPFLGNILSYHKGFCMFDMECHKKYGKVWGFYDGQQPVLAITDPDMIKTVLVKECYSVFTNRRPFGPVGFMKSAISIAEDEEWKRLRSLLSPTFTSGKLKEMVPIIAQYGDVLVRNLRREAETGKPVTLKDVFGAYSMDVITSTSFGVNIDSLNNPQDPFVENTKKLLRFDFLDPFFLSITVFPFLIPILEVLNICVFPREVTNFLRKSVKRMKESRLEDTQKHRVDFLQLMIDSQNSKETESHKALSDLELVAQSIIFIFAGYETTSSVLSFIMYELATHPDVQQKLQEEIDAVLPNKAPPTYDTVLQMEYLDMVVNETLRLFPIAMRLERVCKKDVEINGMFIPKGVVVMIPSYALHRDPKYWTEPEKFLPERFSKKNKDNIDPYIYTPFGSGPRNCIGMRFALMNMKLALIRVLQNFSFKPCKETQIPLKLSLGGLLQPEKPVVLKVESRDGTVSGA
T1 sequence (Q9H244 whole entry): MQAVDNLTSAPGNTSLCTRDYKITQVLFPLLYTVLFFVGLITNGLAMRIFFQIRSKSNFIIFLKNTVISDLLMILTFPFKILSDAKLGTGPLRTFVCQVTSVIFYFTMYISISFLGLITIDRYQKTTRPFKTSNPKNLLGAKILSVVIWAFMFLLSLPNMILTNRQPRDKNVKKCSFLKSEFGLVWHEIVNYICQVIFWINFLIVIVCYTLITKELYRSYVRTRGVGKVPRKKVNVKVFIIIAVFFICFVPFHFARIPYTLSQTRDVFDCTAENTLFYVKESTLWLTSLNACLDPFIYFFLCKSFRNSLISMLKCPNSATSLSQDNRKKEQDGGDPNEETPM
Chain of CYP2C9 (P11712 whole entry): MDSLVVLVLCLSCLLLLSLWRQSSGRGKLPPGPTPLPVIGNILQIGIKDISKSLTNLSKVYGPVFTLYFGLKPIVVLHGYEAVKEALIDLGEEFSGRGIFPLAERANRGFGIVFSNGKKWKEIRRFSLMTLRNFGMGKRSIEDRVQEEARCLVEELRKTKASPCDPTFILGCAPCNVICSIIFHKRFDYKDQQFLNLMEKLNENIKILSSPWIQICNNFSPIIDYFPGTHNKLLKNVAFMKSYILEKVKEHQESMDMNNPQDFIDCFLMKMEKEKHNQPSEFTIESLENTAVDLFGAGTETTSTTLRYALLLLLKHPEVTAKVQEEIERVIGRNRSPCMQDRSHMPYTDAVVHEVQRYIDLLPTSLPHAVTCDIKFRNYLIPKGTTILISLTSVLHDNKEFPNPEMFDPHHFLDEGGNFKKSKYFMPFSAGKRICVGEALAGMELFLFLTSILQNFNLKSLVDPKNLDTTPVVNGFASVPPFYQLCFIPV

Take `CCCCCOC(=O)N1CCN(C(=O)[C@H](CCC(=O)O)NC(=O)c2cc(SC(C)(C)C)nc(-c3ccccc3)n2)CC1`: the Ki on P2Y purinoceptor 12 [1] came out at 42 nM. Further, the outcome at P2Y purinoceptor 12 [2] was inactive. For the same molecule, the fold change (FC) in data set [3] and in [4] was more than 340 in each case.

For `CCCCCOC(=O)N1CCN(C(=O)[C@H](CCC(=O)O)NC(=O)c2cc(SC3CCCCC3)nc(-c3ccccc3)n2)CC1`, the Ki at P2Y purinoceptor 12 [1] came out at 70 nM. Besides, the outcome at P2Y purinoceptor 12 [2] was inactive. The fold change (FC) in data set [3] and in data set [4] was more than 340 in each case.

Take `CCCCCOC(=O)N1CCN(C(=O)[C@H](CCC(=O)O)NC(=O)c2cc(SCC(F)(F)F)nc(-c3ccccc3)n2)CC1`: on P2Y purinoceptor 12 [1], the Ki worked out at 22 nM. The outcome on P2Y purinoceptor 12 [2] was inactive. Further, the fold change (FC) in data set [3] and in data set [4] was more than 340 in each case.

Regarding `CCCCCOC(=O)N1CCN(C(=O)[C@H](CCC(=O)O)NC(=O)c2cc(SCCO)nc(-c3ccccc3)n2)CC1`, the Ki on P2Y purinoceptor 12 [1] was 4.5 nM. For the same molecule, the outcome at P2Y purinoceptor 12 [2] was inactive. The fold change (FC) in data set [3] and in [4] was more than 340 throughout.

Take `CCCCCOC(=O)N1CCN(C(=O)[C@H](CCC(=O)O)NC(=O)c2cc(N3CCC(CNC)CC3)nc(-c3ccccc3)n2)CC1`: the Ki at P2Y purinoceptor 12 [1] stood at 1.2 nM. The Ratio IC50 on P2Y purinoceptor 12 [5] was determined as 0.1; at P2Y purinoceptor 12 [6] it was 0.7. Moreover, the Stability in the data set with Liver microsomes [7] and with Liver microsomes [8] was more than 80% in each case. Besides, the inhibition at 0.5 h, 3 µM on CYP1A2, at CYP2C9, against CYP2D6 and against CYP3A4 was less than 25% throughout. In addition, the inhibition at 2 h, 10 µM on hERG (KCNH2) is less than 25%. Further, the half-life in data set [9] stood at 42 min. Moreover, in data set [10], the clearance is 31 mL/min/kg. For the same molecule, the Vd in [11] is 2 L/kg. The bioavailability in [12] turned out to be 2%. Moreover, the fold change (FC) in [3] and in [4] was more than 340 each time.

For `CCCCCOC(=O)N1CCN(C(=O)[C@H](CCC(=O)O)NC(=O)c2cc(SC3CCCC3)nc(-c3ccccc3)n2)CC1`, at P2Y purinoceptor 12 [1], the Ki was determined as 17 nM. Further, the outcome at P2Y purinoceptor 12 [2] was inactive. The fold change (FC) in data set [3] and in [4] was more than 340 throughout.

For `CCCCCOC(=O)N1CCN(C(=O)[C@H](CCC(=O)O)NC(=O)c2cc(N3CCC(CN)CC3)nc(-c3ccccc3)n2)CC1`, the Ki on P2Y purinoceptor 12 [1] is 3 nM. Further, the figures for the Ratio IC50 at P2Y purinoceptor 12 [5] and at P2Y purinoceptor 12 [6] were 0.1 and 0.6, respectively. Besides, the Stability in the data set with Liver microsomes [7] and in the data set on Liver microsomes [8] was more than 80% in each case. Also, the inhibition at 0.5 h, 3 µM at CYP1A2, on CYP2C9, on CYP2D6 and at CYP3A4 was less than 25% each time. Moreover, the inhibition at 2 h, 10 µM at hERG (KCNH2) is less than 25%. The molecule further displayed a half-life in data set [9] of 102 min. The molecule also yielded a clearance in data set [10] of 33 mL/min/kg. Besides, the Vd in [11] worked out at 4.9 L/kg. In addition, the bioavailability in data set [12] stood at 1%. The fold change (FC) in [3] and in [4] was more than 340 in each case.

As to `CCCCOC(=O)N1CCN(C(=O)[C@H](CCC(=O)O)NC(=O)c2cc(N3CCC(C(=O)NCC)CC3)nc(-c3ccccc3)n2)CC1`, the Ki at P2Y purinoceptor 12 [1] is 0.38 nM. Also, the results for the Ratio IC50 on P2Y purinoceptor 12 [5] and at P2Y purinoceptor 12 [6] were 0.1 and 0.6, respectively. The Stability with Liver microsomes [7] and in the data set on Liver microsomes [8] was more than 80% in each case. Further, the inhibition at 0.5 h, 3 µM against CYP1A2, against CYP2C9, on CYP2D6 and against CYP3A4 was less than 25% each time. The same molecule showed an inhibition at 2 h, 10 µM at hERG (KCNH2) of less than 25%. Also, the half-life in data set [9] came out at 6 min. Also, the clearance in [10] came out at 16 mL/min/kg. For the same molecule, the Vd in [11] turned out to be 0.3 L/kg. This molecule also registered a bioavailability in [12] of 7%. The fold change (FC) in data set [3] and in [4] was more than 340 throughout.

With `CCCCCOC(=O)N1CCN(C(=O)[C@H](CCC(=O)O)NC(=O)c2cc(N3CCC(CN4CCCC4)CC3)nc(-c3ccccc3)n2)CC1`, the Ki at P2Y purinoceptor 12 [1] is 0.4 nM. The Ratio IC50 on P2Y purinoceptor 12 [5] came to 0.1; at P2Y purinoceptor 12 [6] it was 0.7. For the same molecule, the Stability with Liver microsomes [7] and with Liver microsomes [8] was more than 80% throughout. The inhibition at 0.5 h, 3 µM on CYP1A2, at CYP2C9, on CYP2D6 and against CYP3A4 was less than 25% in each case. The molecule also returned an inhibition at 2 h, 10 µM at hERG (KCNH2) of less than 25%. This molecule also had a half-life in data set [9] of 18 min. Moreover, in data set [10], the clearance worked out at 98 mL/min/kg. The Vd in data set [11] was 7.7 L/kg. In data set [12], the bioavailability was 1%. For the same molecule, the fold change (FC) in data set [3] and in data set [4] was more than 340 each time.
